ARFGAP1 inhibitor: rat ARFGAP1 inhibition; 360,000 tested, 0.26% active; inhibition, % at 16.5 µM; Q62848; Arfgap1-stimulated ARF1 GTP hydrolysis, GDP FP detection;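 active = inhibition above a per-plate limit, mean inhibition of low control wells plus 3 SD, cut at about 25% in these data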;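 note: 0% = DMSO wells with enzyme and 100% = wells lacking Arfgap1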
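Material: rat Arfgap1 GAP domain (His6, aa 1-136), purified enzyme. Also added: human ARF1(Δ1-17)-GTP substrate. Compound dosing: 16.5 µM single point, 1.26% DMSO. Timing: enzyme reaction 120 min at 25 °C after 20 min preincubation. Signal: GDP detection by fluorescence polarization. Read-out basis: percent inhibition of GAP-stimulated GDP formation, scaled between DMSO and no-Arfgap1 medians.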
PLCg1 inh: inhibitors of human phospholipase C gamma1 | inhibition, % at 12.2 µM | AID 720700 | P19174 | 370,000 tested, 0.84% active | purified PLC-gamma1, fluorogenic substrate, fluorescence; in the data active = inhibition above about 9.5%
PLC-beta3 inh: PLC-beta3 (human) inhibition, primary screen | Purified PLC-beta3, fluorogenic substrate, fluorescence | 370,000 tested, 0.18% active | inhibition, % at 12.2 µM; in the data active = inhibition above about 11%;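 note: 0% = median of compound wells on plate and 100% = full blocker control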
Target sequence (Q01970 whole entry, looked up): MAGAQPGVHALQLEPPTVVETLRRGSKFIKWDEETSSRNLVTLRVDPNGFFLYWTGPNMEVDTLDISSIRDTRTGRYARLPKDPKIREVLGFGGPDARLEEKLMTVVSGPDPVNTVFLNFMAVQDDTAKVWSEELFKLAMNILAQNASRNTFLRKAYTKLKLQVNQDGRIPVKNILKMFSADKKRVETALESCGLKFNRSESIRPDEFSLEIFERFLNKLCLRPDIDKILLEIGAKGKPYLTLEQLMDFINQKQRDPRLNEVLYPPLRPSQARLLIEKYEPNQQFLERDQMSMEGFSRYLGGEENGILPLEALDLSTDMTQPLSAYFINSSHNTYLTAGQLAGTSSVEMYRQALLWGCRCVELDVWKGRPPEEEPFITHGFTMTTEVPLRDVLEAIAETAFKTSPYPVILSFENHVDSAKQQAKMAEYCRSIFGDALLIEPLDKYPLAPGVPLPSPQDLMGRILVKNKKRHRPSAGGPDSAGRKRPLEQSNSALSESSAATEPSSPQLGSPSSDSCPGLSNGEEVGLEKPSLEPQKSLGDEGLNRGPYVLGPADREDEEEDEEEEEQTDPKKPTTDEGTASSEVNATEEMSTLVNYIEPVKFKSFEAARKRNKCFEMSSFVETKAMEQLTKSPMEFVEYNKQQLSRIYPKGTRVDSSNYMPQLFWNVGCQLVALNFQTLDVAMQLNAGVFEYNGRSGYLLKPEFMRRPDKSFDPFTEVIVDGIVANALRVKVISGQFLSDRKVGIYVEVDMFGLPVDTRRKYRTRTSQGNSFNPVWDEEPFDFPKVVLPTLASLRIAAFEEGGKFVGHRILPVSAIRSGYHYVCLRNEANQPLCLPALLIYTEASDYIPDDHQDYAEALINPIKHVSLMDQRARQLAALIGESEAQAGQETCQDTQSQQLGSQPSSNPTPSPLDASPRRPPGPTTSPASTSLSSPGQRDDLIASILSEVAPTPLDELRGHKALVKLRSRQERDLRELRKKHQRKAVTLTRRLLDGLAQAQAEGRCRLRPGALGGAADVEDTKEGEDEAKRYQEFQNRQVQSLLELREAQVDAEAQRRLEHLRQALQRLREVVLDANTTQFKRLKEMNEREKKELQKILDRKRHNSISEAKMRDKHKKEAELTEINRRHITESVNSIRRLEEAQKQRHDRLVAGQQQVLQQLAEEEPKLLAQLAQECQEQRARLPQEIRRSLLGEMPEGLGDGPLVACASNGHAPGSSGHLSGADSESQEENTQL
HGIII-sPLA2 inh: Blocks human group III sPLA2 activity; Q9NZ20; QFRET BODIPY PC-A2 liposome hydrolysis, fluorescence; inhibition, % at 12.2 µM; 370,000 tested, 0.56% active; AID 743126;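 active = inhibition above mean plus 3 SD of compounds lying within the high and low control bounds, cut at about 19% in these data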;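 note: 0% = median of test compound wells and 100% = no enzyme DMSO wells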
ASAP1 GAP inh: blocks human ASAP1-stimulated Arf1 GTP hydrolysis; Q9ULH1; GDP FP detection; inhibition, % at 16.5 µM; 360,000 tested, 0.19% active; AID 624377; in the data active = inhibition above about 25%;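 note: 0% = vehicle with enzyme and substrate and 100% = no enzyme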
The depositor's hits bear a star. This is a sample that favours compounds with a hit; in the whole collection about 1.9% have one here.

What do the screens show for `COc1ccc(NC(=S)c2ccccc2)cc1`?
ARFGAP1 inhibitor: 6; PLCg1 inh: 2; PLC-beta3 inh: 2; HGIII-sPLA2 inh: 4; ASAP1 GAP inh: -1

How did COc1ccc(C(=S)N2CCCCCC2)cc1 do in these assays?
ARFGAP1 inhibitor: -3; PLCg1 inh: 9.9*; PLC-beta3 inh: 2; HGIII-sPLA2 inh: 15; ASAP1 GAP inh: -8

How did Cc1c(Cl)cccc1NC(=S)NCCC(c1ccccc1)c1ccccc1 do in these assays?
ARFGAP1 inhibitor: -3; PLCg1 inh: 10*; PLC-beta3 inh: -1; HGIII-sPLA2 inh: -12; ASAP1 GAP inh: 2

Results for O=C(NCC(c1ccco1)N1CCN(c2ccccc2F)CC1)C(=O)NC1CCCCC1 (stereo not given) ?
ARFGAP1 inhibitor: 5; PLCg1 inh: 9.5*; PLC-beta3 inh: 2; HGIII-sPLA2 inh: 2; ASAP1 GAP inh: 5

What do the screens show for `COCC(C)N1C(=O)Cc2c1nc(N)c1c(N)nc(N3CCN(c4ccccc4F)CC3)c(C#N)c21` (stereo not given)?
ARFGAP1 inhibitor: -8; PLCg1 inh: inactive; PLC-beta3 inh: inactive; HGIII-sPLA2 inh: 25*; ASAP1 GAP inh: -11

Results for CC(=O)c1cc(-c2ccccc2)c(=O)n2c1CCC2 ?
PLCg1 inh: 0; PLC-beta3 inh: -2; HGIII-sPLA2 inh: 0

Results for COc1cccc(C(=O)Nc2cccc(-c3nnc(-c4ccco4)o3)c2)c1 ?
ARFGAP1 inhibitor: 7; PLCg1 inh: 3; PLC-beta3 inh: -1; HGIII-sPLA2 inh: -1; ASAP1 GAP inh: 9

How did CCN(CC(=O)NCc1cccs1)S(=O)(=O)c1cccc(C(C)=O)c1 do in these assays?
ARFGAP1 inhibitor: -10; PLCg1 inh: 1; PLC-beta3 inh: 0; HGIII-sPLA2 inh: 1; ASAP1 GAP inh: -2

What do the screens show for `CN1CCN(C(c2ccc(Br)cc2)c2cc(Cl)c3cccnc3c2O)CC1` (stereo not given)?
ARFGAP1 inhibitor: -6; PLCg1 inh: -17; PLC-beta3 inh: -28; HGIII-sPLA2 inh: 20*; ASAP1 GAP inh: 4

How did O=C(C1=COCCO1)N1CCN(c2nc3ccc([N+](=O)[O-])cc3s2)CC1 do in these assays?
ARFGAP1 inhibitor: 10; PLCg1 inh: 4; PLC-beta3 inh: -5; HGIII-sPLA2 inh: 5; ASAP1 GAP inh: 28*

How did COc1ccc(N2C(=O)CC(NCc3cccs3)C2=O)cc1 (stereo not given) do in these assays?
ARFGAP1 inhibitor: 3; PLCg1 inh: 11*; PLC-beta3 inh: 5; HGIII-sPLA2 inh: 7; ASAP1 GAP inh: 9

Results for CN1C(=O)C2C3c4ccccc4C(c4ccccc43)[C@@H]2C1=O (stereo not given in full) ?
ARFGAP1 inhibitor: 10; PLCg1 inh: 2; PLC-beta3 inh: -1; HGIII-sPLA2 inh: 1; ASAP1 GAP inh: 13

What do the screens show for `Cc1cc(NS(C)(=O)=O)c(=O)n(Cc2cccc(F)c2)c1`?
ARFGAP1 inhibitor: 0; PLCg1 inh: -10; PLC-beta3 inh: -8; HGIII-sPLA2 inh: 23*; ASAP1 GAP inh: -7

Results for CSC[C@H]1CN(c2ccc(Br)cc2)C(=O)[C@@H]1CC(=O)Nc1ccccc1 ?
ARFGAP1 inhibitor: 6; PLCg1 inh: 3; PLC-beta3 inh: 5; HGIII-sPLA2 inh: -5; ASAP1 GAP inh: -9

What do the screens show for `N#C/C(=C\Nc1ccc2cn[nH]c2c1)c1nc(-c2ccc(Cl)cc2)cs1`?
ARFGAP1 inhibitor: 15; PLCg1 inh: -6; PLC-beta3 inh: -16; HGIII-sPLA2 inh: -1; ASAP1 GAP inh: 29*

Results for Cc1ccccc1C(=O)Oc1ccc2ccc(O)cc2c1 ?
ARFGAP1 inhibitor: 2; PLCg1 inh: 4; PLC-beta3 inh: -7; HGIII-sPLA2 inh: -97; ASAP1 GAP inh: 3

Results for OCC1OC(C(N=Nc2ccccc2)=NNc2ccccc2)C(O)C1O (stereo not given) ?
ARFGAP1 inhibitor: 11; PLCg1 inh: -3; PLC-beta3 inh: -10; HGIII-sPLA2 inh: 20*; ASAP1 GAP inh: 7

Results for C[C@@H]1CN([C@H](C)CO)C(=O)c2cc(NC(=O)Nc3ccc(C(F)(F)F)cc3)ccc2O[C@H]1CN(C)S(=O)(=O)c1cccs1 ?
ARFGAP1 inhibitor: 11; PLCg1 inh: 3; PLC-beta3 inh: 3; HGIII-sPLA2 inh: -35; ASAP1 GAP inh: 26*

What do the screens show for `CCCC1CCC2(CCCN2CCOC(=O)Nc2ccc(Br)cc2)CC1` (stereo not given)?
PLCg1 inh: 1; PLC-beta3 inh: -4; HGIII-sPLA2 inh: -1

How did CCN1CCN(Cc2ccc(NC(=O)c3ccc(C)c(NC(=O)c4ccc5n[nH]nc5c4)c3)cc2C(F)(F)F)CC1 do in these assays?
ARFGAP1 inhibitor: 6; PLCg1 inh: 0; PLC-beta3 inh: 1; HGIII-sPLA2 inh: -25; ASAP1 GAP inh: -6

Results for CCCOc1ccc(Cn2c(=O)oc3ccc(C)cc32)cc1OC ?
ARFGAP1 inhibitor: 8; PLCg1 inh: 6; PLC-beta3 inh: 13*; HGIII-sPLA2 inh: 4; ASAP1 GAP inh: -2

How did Oc1c(C(Nc2nc3ccccc3s2)c2ccco2)ccc2cccnc12 (stereo not given) do in these assays?
ARFGAP1 inhibitor: 15; PLCg1 inh: -12; PLC-beta3 inh: -21; HGIII-sPLA2 inh: 34*; ASAP1 GAP inh: 5

Results for CCCCCCCCN1C(=O)[C@@H](CC(=O)N2CCN(C(=O)OCC)CC2)C[C@@]2(C(=O)OC)C1=C[C@H](COCc1ccccc1)O[C@@H]2C ?
PLCg1 inh: -1; PLC-beta3 inh: -1; HGIII-sPLA2 inh: -18

Results for COC(=O)[C@]12C[C@H](CC(=O)N3CCN(C(=O)c4ccco4)CC3)C(=O)N(Cc3ccco3)C1=C[C@H](C(C)C)O[C@@H]2C1CC1 ?
PLCg1 inh: 5; PLC-beta3 inh: 0; HGIII-sPLA2 inh: 8

What do the screens show for `CN(C)c1ccc(/C=C/c2ccc3ccccc3[n+]2C)cc1`?
ARFGAP1 inhibitor: -2; PLCg1 inh: -1; PLC-beta3 inh: 0; HGIII-sPLA2 inh: 19*; ASAP1 GAP inh: 10

Results for CC(C)(C)c1ccc(S(=O)(=O)N2CCC(c3cn4ccccc4n3)CC2)cc1 ?
PLCg1 inh: -57; PLC-beta3 inh: -82; HGIII-sPLA2 inh: -15

Results for COC(=O)[C@]12C[C@H](CC(=O)N3CCSCC3)C(=O)N(Cc3ccc(Cl)cc3Cl)C1=C[C@H](C(C)(C)C)O[C@@H]2C ?
PLCg1 inh: -2; PLC-beta3 inh: 3; HGIII-sPLA2 inh: 2

How did O=C(c1ccccc1)N1CCC2CCN(CCc3ccccc3)CC21 (stereo not given) do in these assays?
ARFGAP1 inhibitor: 1; PLCg1 inh: 5; PLC-beta3 inh: 6; HGIII-sPLA2 inh: 6; ASAP1 GAP inh: -8

How did C[C@@H]1CN(c2ccc(N3CCN(C(=O)OC(C)(C)C)C[C@H]3C)cc2C#N)CCN1Cc1ccccc1 do in these assays?
ARFGAP1 inhibitor: 0; PLCg1 inh: -67; PLC-beta3 inh: -65; HGIII-sPLA2 inh: 15; ASAP1 GAP inh: -9

How did O=C1C(C2=C(O)c3ccccc3C2=O)=Nc2ccccc21 do in these assays?
ARFGAP1 inhibitor: 16; PLCg1 inh: -32; PLC-beta3 inh: -47; HGIII-sPLA2 inh: 1; ASAP1 GAP inh: 39*

Screens from PubChem BioAssay.
